From PubChem BioAssay
MrgX1 antag: antagonists of human MrgX1 receptor. MRGX1-HEK293 calcium flux, Fluo-4, BAM8-22 antagonism; active compounds read low. 310,000 compounds, 1.3% hits. B-score at 10 µM. Q96LB2;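 active means calcium-response B-score plate-corrected more than 3 library SD below zero, starting fluorescence within 5 deviations, no agonist response on first addition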;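 further: peak minus trough fluorescence over baseline after final BAM8-22 challenge near maximal dose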
Target sequence (Q96LB2 whole entry, looked up): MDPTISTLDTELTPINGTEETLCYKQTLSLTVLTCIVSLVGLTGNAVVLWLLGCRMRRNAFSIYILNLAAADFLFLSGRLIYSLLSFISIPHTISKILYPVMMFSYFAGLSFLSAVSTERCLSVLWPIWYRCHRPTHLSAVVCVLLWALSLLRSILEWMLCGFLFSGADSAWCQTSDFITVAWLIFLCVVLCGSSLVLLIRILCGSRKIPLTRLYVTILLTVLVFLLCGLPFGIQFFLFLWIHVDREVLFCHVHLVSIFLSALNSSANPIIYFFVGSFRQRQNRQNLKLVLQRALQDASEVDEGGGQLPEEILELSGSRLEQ
MrgX1 agonist: human MrgX1 receptor agonism, primary screen; AID 588627; MrgX1-HEK293 cells, Fluo-4 calcium fluorescence, agonist mode; active compounds read high; Q96LB2; B-score at 10 µM; 310,000 compounds, 0.44% hits;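 active means calcium response B-score plate-corrected fluorescence ratio at least 3 library SD, with starting fluorescence B-score inside 5 SD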
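System: HEK293 cells stably expressing human MrgX1 receptor; Dosing: test compound in the initial addition of three; Schedule: overnight plating, then 30 min 37 °C plus 30 min room-temperature dye loading; Detection: kinetic calcium dye fluorescence, Fluo-4 NW; Controls: per-plate positive and negative controls for Z′ factor.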
RGS4 inh: human RGS4 inhibition; B-score at 10 µM; AID 463165; HEK293 M3R/RGS4 inducible, Fluo-4 calcium flux; active compounds read high; triggered by carbachol at its EC20; P49798; 310,000 compounds, 0.45% hits;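 active means B-score, a plate-corrected calcium signal, over three deviations above library mean, with baseline fluorescence within five deviations of library mean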;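 further: RGS4 expression induced by doxycycline in cells with stable M3 receptor; B-score is computed from the integrated fluorescence ratio over baseline after carbachol; higher B-score means a larger calcium signal and so more RGS4 inhibition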
Target sequence (P49798 whole entry, looked up): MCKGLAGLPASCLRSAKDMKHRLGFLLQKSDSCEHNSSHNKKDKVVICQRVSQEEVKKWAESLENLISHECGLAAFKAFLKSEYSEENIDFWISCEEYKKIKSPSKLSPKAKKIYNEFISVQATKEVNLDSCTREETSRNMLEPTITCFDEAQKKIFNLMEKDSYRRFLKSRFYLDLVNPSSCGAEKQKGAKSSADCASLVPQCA
RGS4 act: RGS4 potentiation or activation; AID 463111; HEK293 M3R/inducible RGS4, carbachol calcium flux Fluo4; active compounds read low; B-score at 10 µM; 310,000 compounds, 0.92% hits;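 active means B-score of the integrated calcium signal more than 4 SD below the library mean, with starting fluorescence not abnormally high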;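 further: negative B-score means reduced calcium response which marks RGS4 activation or potentiation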
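test system = M3R-expressing HEK293 line, RGS4 induced by doxycycline | probe or stimulus = carbachol at ECmax as muscarinic agonist stimulus | timing = dye loading 30 min 37 °C, buffer rest 30 min RT | signal = calcium dye Fluo4 fluorescence | evaluation = B score from integrated fluorescence ratio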
MrgX1 allo act: allosterically activates human MrgX1 receptor signaling; MrgX1-HEK293, Fluo-4 calcium flux, FDSS; active compounds read high; Q96LB2; B-score at 10 µM; 310,000 compounds, 0.63% hits;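 active means plate-corrected calcium response at least 3 library SD above typical, normal starting fluorescence, not activating the receptor alone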;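 further: compound read alongside a low EC10 to EC30 dose of BAM8-22 agonist; peak minus trough fluorescence over baseline measured at the second addition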
MrgX1 allo conf: reconfirmed allosteric activator of human MrgX1 receptor; shares compounds with MrgX1 allo act; 1,200 compounds, 13% hits; AID 602413; MrgX1-HEK293, Fluo-4 calcium fluorescence, FDSS; activation (ratio percentage), % at 10 µM;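 active means ratio at least 3 SD above the weak peptide control, stable starting fluorescence, no direct agonism earlier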;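 further: compound followed by low BAM8-22 agonist challenge near EC20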
HEK293 Ca flux: counter-screen for MrgX1 antagonists: effect in parental HEK293 cells; shares compounds with MrgX1 antag; Fluo-4 calcium fluorescence, FDSS; fluorescence ratio F(max-min)/F0 at 10 µM; 4,000 compounds, 2% hits;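 active means duplicate-averaged calcium fluorescence ratio at least three times the standard deviation of buffer wells, a nonspecific response in parental cells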
HEK293 Ca counter: counter-screen for MrgX1 allosteric activators: effect in parental HEK293 cells. shares compounds with MrgX1 antag. parental HEK293 calcium flux, Fluo-4 fluorescence ratio; active compounds read high. fluorescence ratio F(max-min)/F0 at 10 µM. 4,000 compounds, 0.4% hits. AID 624114;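 active means calcium fluorescence ratio, averaged over duplicates, at least 3 SD of the buffer-well ratio, meaning a nonspecific response in receptor-free cells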;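 further: untransfected parental HEK293 lacking MrgX1 used as counterscreen for MrgX1 allosteric activators; fluorescence change taken during the second addition on a kinetic imager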
HEK293 Ca cntr2: activity in parental HEK293 cells lacking MrgX1 receptor; 4,000 compounds, 8.7% hits; AID 624115; Fluo-4 calcium fluorescence (FDSS); active compounds read high; fluorescence ratio F(max-min)/F0 at 10 µM; shares compounds with MrgX1 antag;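 active means calcium fluorescence ratio at least three times the spread of buffer wells, meaning a non-specific response in parental cells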
An asterisk follows results filed as active; i = inactive; nt = no result given. Only some compounds are listed: those with a hit (about 3.5% of all), similar ones and a draw of the others.

SMILES | MrgX1 antag | MrgX1 agonist | RGS4 inh | RGS4 act | MrgX1 allo act | MrgX1 allo conf | HEK293 Ca flux | HEK293 Ca counter | HEK293 Ca cntr2
CCOC(=O)C1CCCN(C(=O)c2ccc3c(c2)N(Cc2ccccc2)C(=O)c2ccccc2S3=O)C1 (stereo not drawn) | i | i | i | i | i | nt | nt | nt | nt
CCOc1ccccc1C(=O)N/N=C/c1coc2ccc(C)cc2c1=O | i | i | i | i | i | nt | nt | nt | nt
CC1(C(=O)N/N=C/c2c(F)c(F)c(F)c(F)c2F)CC1(Cl)Cl (stereo not drawn) | i | i | i | i | 19.8* | i | i | i | i
C/C(=N\Nc1nccnc1Cl)c1ccc(O)c(C)c1 | i | i | i | i | i | nt | nt | nt | nt
NC(=O)c1oc2ccccc2c1NC(=O)C1CCCCC1 | i | i | i | i | 10.1* | i | i | i | i
O=C(NCc1ccccc1)c1cccc(COc2ccc(Cl)cc2)c1 | i | i | i | i | i | nt | nt | nt | nt
CCNC(=O)CC1C(=O)N(c2cccc(C)c2)C(=O)N1CCC(C)C (stereo not drawn) | i | i | i | i | i | nt | nt | nt | nt
Cc1ccccc1NS(=O)(=O)c1ccc(NC(=O)c2ccco2)cc1 | i | i | i | i | 10.9* | i | i | i | i
COc1ccc(C(=O)N2N=C3CC(C)(C)OCC3C2c2ccccc2)cc1 (stereo not drawn) | i | i | i | i | i | nt | nt | nt | nt
O=C(Nc1ccc(F)cc1)C1C2CCC3C(CCC21)C3(Cl)Cl (stereo not drawn) | i | i | i | i | 9.37* | i | i | i | i
Cc1ccc(-n2cnc3cc(NCc4cccs4)ccc32)cc1 | i | i | i | i | 9.83* | i | i | i | i
Cc1nn(-c2ccccc2)nc1C(=O)Nc1nnc(C(F)(F)F)s1 | i | i | i | i | 6.53* | i | i | i | 67.7*
CC(C)(C)OC(=O)N1CCC[C@H]1C(=O)Nc1ccc(C#N)cc1 | i | i | i | i | i | nt | nt | nt | nt
COc1ccc(N=N/C(=C\O)C(=O)c2cccs2)cc1 | i | i | i | i | i | nt | nt | nt | nt
COc1ccc(C(=O)O)cc1S(=O)(=O)Nc1ccccc1-c1ccccc1 | i | i | i | i | i | nt | nt | nt | nt
Cc1ccc(N(C(=O)CNC(=O)c2ccco2)C(C(=O)NC2CCCC2)c2ccncc2)cc1F (stereo not drawn) | i | i | i | i | i | nt | nt | nt | nt
COc1cccc(N=C2SC(CC(=O)Nc3ccccc3)C(=O)N2Cc2ccccn2)c1 (stereo not drawn) | i | i | i | i | i | nt | nt | nt | nt
Nc1nc(CN2CCCCCC2)nc(Nc2ccccc2)n1 | i | i | i | i | i | nt | nt | nt | nt
COc1ccc(N2CCN(C(=O)CN(c3cccc(Br)c3)S(C)(=O)=O)CC2)cc1 | i | i | i | i | 18.5* | 16.4%* | i | i | i
O=C(NCCc1cnn(-c2ccccc2)c1)c1cc(COc2c(F)cccc2F)on1 | i | i | i | i | i | nt | nt | nt | nt
C/C(=N\NC(=O)c1cc2ccccc2cc1O)c1cc2ccccc2o1 | i | i | i | i | 21.5* | i | i | i | i
CS(=O)(=O)N(CC(=O)N1CCN(c2ccc(F)cc2)CC1)c1ccc(F)c(Cl)c1 | i | i | i | i | 6.82* | i | i | i | i
O=C(NCCCNC(=O)c1ccc(-c2cc(Cl)ccc2Cl)o1)c1cnccn1 | i | i | i | i | 17.7* | 19.6%* | i | i | i
CC1(C)Cc2cccc(Oc3ccc(S(=O)(=O)N4CCCCC4)cn3)c2O1 | i | i | i | i | 11.3* | i | i | i | i
O=C1COc2ccc(S(=O)(=O)NCc3ccc(Cl)cc3)cc2N1 | i | i | i | i | 6.53* | i | i | i | i
